Assay results as given in ChEMBL document CHEMBL1212770, “Molecular and biochemical characterization of the natural chromosome-encoded class A beta-lactamase from Pseudomonas luteola” (Antimicrob Agents Chemother, 2010).
Values after ≈ are worked out from the molar mass of the structure shown. Active and inactive are the calls of the source. No cut-off for these calls is given here.

Tests used:
Pseudomonas luteola [1] = assay: Antimicrobial activity against Pseudomonas luteola by disk diffusion method; format: functional
Outline: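 Disk diffusion panel of 32 antimicrobial drugs tested on P. luteola clinical isolates and the type strain. Isolates were identified by API-20 NE and by sequencing of PCR-amplified rrs and rpoB.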

Escherichia coli [2] = assay: Antimicrobial activity against Escherichia coli DH10B by Etest method; format: functional; settings: K-12 DH10B
Escherichia coli [3] = assay: Antimicrobial activity against Escherichia coli DH10B transfected with pBK-L3 expressing blaLUT-1 by Etest method; format: functional; settings: K-12 DH10B
Pseudomonas luteola [4] = assay: Antimicrobial activity against Pseudomonas luteola expressing blaLUT-2 to blaLUT-6 by Etest method; format: functional
Pseudomonas luteola [5] = assay: Antimicrobial activity against Pseudomonas luteola LAM expressing blaLUT-1 by Etest method; format: functional
Escherichia coli [6] = assay: Antimicrobial activity against Escherichia coli DH10B at 2:1 ratio of compound to clavulanic acid by Etest method; format: functional; settings: K-12 DH10B
Pseudomonas luteola [7] = assay: Antimicrobial activity against Pseudomonas luteola LAM expressing blaLUT-1 at 2:1 ratio of compound to clavulanic acid by Etest method; format: functional
Escherichia coli [8] = assay: Antimicrobial activity against Escherichia coli DH10B transfected with pBK-L3 expressing blaLUT-1 at 2:1 ratio of compound to clavulanic acid by Etest method; format: functional; settings: K-12 DH10B
Pseudomonas luteola [9] = assay: Antimicrobial activity against Pseudomonas luteola expressing blaLUT-2 to blaLUT-6 at 2:1 ratio of compound to clavulanic acid by Etest method; format: functional
Escherichia coli [10] = assay: microbe, parasite or virus in culture; settings: K-12 DH10B
Pseudomonas luteola [11] = assay: Antimicrobial activity against Pseudomonas luteola expressing blaLUT-2 to blaLUT-6 by Etest method in presence of 4 ug/ml clavulanic acid; format: functional
Escherichia coli [12] = assay: Antimicrobial activity against Escherichia coli DH10B by Etest method in presence of 4 ug/ml clavulanic acid; format: functional; settings: K-12 DH10B
Pseudomonas luteola [13] = assay: Antimicrobial activity against Pseudomonas luteola LAM expressing blaLUT-1 by Etest method in presence of 4 ug/ml clavulanic acid; format: functional

Compound | MIC (Escherichia coli [2]) | MIC (Escherichia coli [3]) | MIC (Pseudomonas luteola [4]) | MIC (Pseudomonas luteola [5]) | other results
COc1cc(Cc2cnc(N)nc2N)cc(OC)c1OC |  |  |  |  | Activity (Pseudomonas luteola [1]): inactive
CO[C@@]1(NC(=O)Cc2cccs2)C(=O)N2C(C(=O)O)=C(COC(N)=O)CS[C@@H]21 [CEFOXITIN] | 4 mg/L (≈ 9.36 µM) | 4 mg/L (≈ 9.36 µM) | 32 mg/L (≈ 74.9 µM) | 32 mg/L (≈ 74.9 µM) | 
Cn1nnnc1SCC1=C(C(=O)O)N2C(=O)[C@@H](NC(=O)[C@H](O)c3ccccc3)[C@H]2SC1 |  |  |  |  | Activity (Pseudomonas luteola [1]): inactive
C[C@H]1[C@H](NC(=O)/C(=N\OC(C)(C)C(=O)O)c2csc(N)n2)C(=O)N1S(=O)(=O)O [AZTREONAM] |  | 2 mg/L (≈ 4.59 µM) | 4 mg/L (≈ 9.19 µM) | 2 mg/L (≈ 4.59 µM) | 
CC1(C)S[C@@H]2[C@H](NC(=O)[C@H](N)c3ccc(O)cc3)C(=O)N2[C@H]1C(=O)O [AMOXICILLIN] | 4 mg/L (≈ 10.9 µM) | 128 mg/L (≈ 350 µM) | 4 mg/L (≈ 10.9 µM) | 4 mg/L (≈ 10.9 µM) | MIC (Escherichia coli [6]): 4 mg/L; MIC (Pseudomonas luteola [7]): 1 mg/L; MIC (Escherichia coli [8]): 4 mg/L; MIC (Pseudomonas luteola [9]): 1 mg/L
C[C@@H](O)[C@H]1C(=O)N2C(C(=O)O)=C(SCCNC=N)C[C@H]12 [IMIPENEM ANHYDROUS] |  |  | 0.25 mg/L (≈ 0.835 µM) | 0.25 mg/L (≈ 0.835 µM) | 
CO/N=C(\C(=O)N[C@@H]1C(=O)N2C(C(=O)O)=C(COC(C)=O)CS[C@H]12)c1csc(N)n1 [CEFOTAXIME] | < 0.06 mg/L | 1 mg/L (≈ 2.2 µM) | 2 mg/L (≈ 4.39 µM) | 1 mg/L (≈ 2.2 µM) | MIC (Escherichia coli [10]): 0.06 mg/L (≈ 0.132 µM); MIC (Pseudomonas luteola [11]): 1 mg/L; MIC (Escherichia coli [12]): < 0.06 mg/L; MIC (Pseudomonas luteola [13]): 1 mg/L
CC(=O)OCC1=C(C(=O)O)N2C(=O)[C@@H](NC(=O)Cc3cccs3)[C@H]2SC1 [CEPHALOTHIN] | 4 mg/L (≈ 10.1 µM) | 32 mg/L (≈ 80.7 µM) | 128 mg/L (≈ 323 µM) | 64 mg/L (≈ 161 µM) | 
